For data set [1], the target named is Glutamate carboxypeptidase 2 (Homo sapiens, UniProt Q04609). The data set can be described thus: Inhibition of PSMA. The method in brief: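 Purified PSMA in 50 mM Tris pH 7.4, diluted to give 15–20% substrate conversion without inhibitor. Substrate PAB-Glu-γ-Glu at 10 μM final. Five serial inhibitor dilutions spanning 10–90% inhibition. 15 min at 37 °C with shaking. Stopped with methanolic TFA, buffered with K2HPO4, centrifuged. Supernatant quantified by HPLC; IC50 calculated.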

Data set [2] deals with prostate-specific antigen. Put plainly: Half life at pH 6.8 in presence of prostate-specific antigen. The class given is ADME. As to conditions: prostate-specific antigen (enzyme incubation).

pIC50: −log10 of the molar value.

Chain of Glutamate carboxypeptidase 2 (Q04609 whole entry): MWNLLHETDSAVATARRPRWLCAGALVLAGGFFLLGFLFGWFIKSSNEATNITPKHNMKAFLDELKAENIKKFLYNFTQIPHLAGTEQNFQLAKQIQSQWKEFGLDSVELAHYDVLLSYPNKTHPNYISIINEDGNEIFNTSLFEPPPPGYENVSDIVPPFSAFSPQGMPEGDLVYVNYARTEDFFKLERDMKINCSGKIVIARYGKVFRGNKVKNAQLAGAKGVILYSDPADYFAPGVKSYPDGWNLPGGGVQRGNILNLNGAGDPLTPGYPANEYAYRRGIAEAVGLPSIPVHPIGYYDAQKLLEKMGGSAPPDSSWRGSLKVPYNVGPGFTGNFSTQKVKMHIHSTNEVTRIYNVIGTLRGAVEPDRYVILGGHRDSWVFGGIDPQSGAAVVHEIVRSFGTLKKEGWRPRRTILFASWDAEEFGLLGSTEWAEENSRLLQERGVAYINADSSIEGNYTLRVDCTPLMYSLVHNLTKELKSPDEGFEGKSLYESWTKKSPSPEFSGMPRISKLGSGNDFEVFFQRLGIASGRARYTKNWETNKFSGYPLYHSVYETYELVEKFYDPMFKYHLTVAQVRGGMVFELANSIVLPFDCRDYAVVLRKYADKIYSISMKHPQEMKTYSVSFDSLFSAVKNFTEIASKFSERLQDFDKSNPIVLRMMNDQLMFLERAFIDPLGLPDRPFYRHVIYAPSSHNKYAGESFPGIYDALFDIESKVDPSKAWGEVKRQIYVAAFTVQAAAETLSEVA

In data set [1], `O=C(O)CC[C@H](NP(=O)(O)O)C(=O)O` [listing 1 of 2 here] had a pIC50 of 8.64.
On to `CN(C(=O)c1ccccc1)[C@@H](COP(=O)(O)N[C@@H](CCC(=O)O)C(=O)O)C(=O)O`, for which, in data set [1], the negative-log IC50 (pIC50) is 7.26.
Compound `CN(CCOP(=O)(O)N[C@@H](CCC(=O)O)C(=O)O)C(=O)c1ccccc1` gave a negative logarithm of the IC50 (pIC50) in data set [1] of 6.55.
In data set [1], `O=C(O)CC[C@H](NP(=O)(O)OC[C@@H](NC(=O)c1ccccc1)C(=O)O)C(=O)O` gave a pIC50 of 6.15. Compared with the last compound, the pIC50 is 0.40 log units lower.
Consider `O=C([O-])CC[C@H](NP(=O)([O-])OC[C@H](NC(=O)c1ccccc1)C(=O)[O-])C(=O)[O-].[K+].[K+].[K+].[K+]`, for which the pIC50 in data set [1] is 7.46. Further, in data set [2], the half-life came to 6.8 h.
As for `O=C(O)CC[C@H](NP(=O)(O)O)C(=O)O` [listing 2 of 2 here], the pIC50 in data set [1] was 9.07.
Still for that read-out and setting: next, `O=C(O)CC[C@H](OP(=O)(O)O)C(=O)O`: 7.82; `O=C(O)CC[C@H](NP(=O)(O)OCC(CCc1ccccc1)C(=O)O)C(=O)O` (stereo partly specified): 6.10; `O=C(O)CC[C@H](NP(=O)(O)OCCCCc1ccccc1)C(=O)O`: 6.74.
Same read-out and setting: next, `O=C(O)CC[C@H](NP(=O)(O)OCCNC(=O)c1ccccc1)C(=O)O`: 5.74.

The record behind these values is ChEMBL document CHEMBL1140497, “The molecular pruning of a phosphoramidate peptidomimetic inhibitor of prostate-specific membrane antigen” (Bioorg Med Chem, 2007).
